Measured values taken from ChEMBL document CHEMBL3227968, “Synthesis and antitumor activity of water-soluble (2-chloroethyl)nitrosoureas” (1979).
The source made the active and inactive calls. No cut-off for these calls is given here.

What was measured:
L1210 [1] = assay: Antitumor activity against mouse L1210 cells allografted in mouse assessed as mouse survival after 30 days at 2 mg/kg, ip qd for 8 days relative to control; assay type: functional, organism-based; set-up: dose 2 mg/kg
Summary of the method: (§1)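 L1210 leukemia, 10⁶ cells implanted ip per mouse. Dosing ip once daily for 8 days starting day 1, with solutions prepared fresh daily. Six mice per dose level. Survivors counted at day 30. Median survival time also recorded as %T/C = (MST treated/MST control) × 100, with T/C > 125 taken as significant.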

L1210 [2] = assay: Antitumor activity against mouse L1210 cells allografted in mouse assessed as mouse survival after 30 days at 1 mg/kg, ip qd for 8 days relative to control; assay type: functional, organism-based; set-up: dose 1 mg/kg; summary of the method: as §1
L1210 [3] = assay: Antitumor activity against mouse L1210 cells allografted in mouse assessed as mouse survival after 30 days at 0.5 mg/kg, ip qd for 8 days relative to control; assay type: functional, organism-based; set-up: dose 0.5 mg/kg; summary of the method: as §1
L1210 [4] = assay: Antitumor activity against mouse L1210 cells allografted in mouse assessed as mouse survival after 30 days at 0.25 mg/kg, ip qd for 8 days relative to control; assay type: functional, organism-based; set-up: dose 0.25 mg/kg; summary of the method: as §1
L1210 [5] = assay: Antitumor activity against mouse L1210 cells allografted in mouse assessed as median survival time at 32 mg/kg, ip qd for 8 days relative to control; assay type: functional; conditions: route intraperitoneal
Summary of the method: (§2)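 L1210 leukemia, 10⁶ cells per mouse implanted ip. Dosing ip once daily for 8 days from day 1, with solutions prepared fresh daily. Read-out: median survival time as %T/C = (MST treated/MST control) × 100, with T/C > 125 taken as significant inhibition. Survivors counted at 30 days, six mice per dose.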

L1210 [6] = assay: Antitumor activity against mouse L1210 cells allografted in mouse assessed as tumor inhibition at 16 mg/kg, ip qd for 8 days relative to control; assay type: functional; conditions: route intraperitoneal; summary of the method: as §2
L1210 [7] = assay: Antitumor activity against mouse L1210 cells allografted in mouse assessed as tumor inhibition at 8 mg/kg, ip qd for 8 days relative to control; assay type: functional; conditions: route intraperitoneal; summary of the method: as §2
L1210 [8] = assay: Antitumor activity against mouse L1210 cells allografted in mouse assessed as tumor inhibition at 4 mg/kg, ip qd for 8 days relative to control; assay type: functional; conditions: route intraperitoneal; summary of the method: as §2
L1210 [9] = assay: Antitumor activity against mouse L1210 cells allografted in mouse assessed as tumor inhibition at 2 mg/kg, ip qd for 8 days relative to control; assay type: functional; conditions: route intraperitoneal; summary of the method: as §2
L1210 [10] = assay: Antitumor activity against mouse L1210 cells allografted in mouse assessed as tumor inhibition at 1 mg/kg, ip qd for 8 days relative to control; assay type: functional; conditions: route intraperitoneal; summary of the method: as §2
L1210 [11] = assay: Antitumor activity against mouse L1210 cells allografted in mouse assessed as tumor inhibition at 0.5 mg/kg, ip qd for 8 days relative to control; assay type: functional; conditions: route intraperitoneal; summary of the method: as §2
L1210 [12] = assay: Antitumor activity against mouse L1210 cells allografted in mouse assessed as tumor inhibition at 0.25 mg/kg, ip qd for 8 days relative to control; assay type: functional; conditions: route intraperitoneal; summary of the method: as §2
L1210 [13] = assay: Antitumor activity against mouse L1210 cells allografted in mouse assessed as mouse survival after 30 days at 32 mg/kg, ip qd for 8 days relative to control; assay type: functional, organism-based; set-up: dose 32 mg/kg; summary of the method: as §1
L1210 [14] = assay: Antitumor activity against mouse L1210 cells allografted in mouse assessed as mouse survival after 30 days at 16 mg/kg, ip qd for 8 days relative to control; assay type: functional, organism-based; set-up: dose 16 mg/kg; summary of the method: as §1
L1210 [15] = assay: Antitumor activity against mouse L1210 cells allografted in mouse assessed as mouse survival after 30 days at 8 mg/kg, ip qd for 8 days relative to control; assay type: functional, organism-based; set-up: dose 8 mg/kg; summary of the method: as §1
L1210 [16] = assay: Antitumor activity against mouse L1210 cells allografted in mouse assessed as median survival time at 32 mg/kg, ip single dose relative to control; assay type: functional; conditions: route intraperitoneal
Summary of the method: (§3)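 L1210 leukemia, 10⁶ cells per mouse inoculated ip. Single ip dose given on day 1. Median survival time expressed as %T/C = (MST treated/MST control) × 100, with T/C > 125 counted as significant. Mice surviving at 30 days were recorded, six mice per treatment dose.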

L1210 [17] = assay: Antitumor activity against mouse L1210 cells allografted in mouse assessed as tumor inhibition at 16 mg/kg, ip single dose relative to control; assay type: functional; conditions: route intraperitoneal; summary of the method: as §3
L1210 [18] = assay: Antitumor activity against mouse L1210 cells allografted in mouse assessed as tumor inhibition at 8 mg/kg, ip single dose relative to control; assay type: functional; conditions: route intraperitoneal; summary of the method: as §3
L1210 [19] = assay: Antitumor activity against mouse L1210 cells allografted in mouse assessed as tumor inhibition at 4 mg/kg, ip single dose relative to control; assay type: functional; conditions: route intraperitoneal; summary of the method: as §3
L1210 [20] = assay: Antitumor activity against mouse L1210 cells allografted in mouse assessed as tumor inhibition at 2 mg/kg, ip single dose relative to control; assay type: functional; conditions: route intraperitoneal; summary of the method: as §3
L1210 [21] = assay: Antitumor activity against mouse L1210 cells allografted in mouse assessed as mouse survival after 30 days at 32 mg/kg, ip single dose relative to control; assay type: functional, organism-based; set-up: dose 32 mg/kg
Summary of the method: (§4)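 L1210 leukemia, 10⁶ cells implanted ip per mouse. One ip dose given on day 1. Six mice per dose level. Survivors counted at day 30. Median survival time also recorded as %T/C = (MST treated/MST control) × 100, with T/C > 125 taken as significant.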

L1210 [22] = assay: Antitumor activity against mouse L1210 cells allografted in mouse assessed as mouse survival after 30 days at 8 mg/kg, ip single dose relative to control; assay type: functional, organism-based; set-up: dose 8 mg/kg; summary of the method: as §4
L1210 [23] = assay: Antitumor activity against mouse L1210 cells allografted in mouse assessed as mouse survival after 30 days at 4 mg/kg, ip single dose relative to control; assay type: functional, organism-based; set-up: dose 4 mg/kg; summary of the method: as §4
L1210 [24] = assay: Antitumor activity against mouse L1210 cells allografted in mouse assessed as mouse survival after 30 days at 2 mg/kg, ip single dose relative to control; assay type: functional, organism-based; set-up: dose 2 mg/kg; summary of the method: as §4
L1210 [25] = assay: Antitumor activity against mouse L1210 cells allografted in mouse assessed as tumor inhibition at 128 mg/kg, ip single dose relative to control; assay type: functional; conditions: route intraperitoneal; summary of the method: as §3
L1210 [26] = assay: Antitumor activity against mouse L1210 cells allografted in mouse assessed as tumor inhibition at 64 mg/kg, ip single dose relative to control; assay type: functional; conditions: route intraperitoneal; summary of the method: as §3
L1210 [27] = assay: Antitumor activity against mouse L1210 cells allografted in mouse assessed as tumor inhibition at 1 mg/kg, ip single dose relative to control; assay type: functional; conditions: route intraperitoneal; summary of the method: as §3
L1210 [28] = assay: Antitumor activity against mouse L1210 cells allografted in mouse assessed as mouse survival after 30 days at 128 mg/kg, ip single dose relative to control; assay type: functional, organism-based; set-up: dose 128 mg/kg; summary of the method: as §4
L1210 [29] = assay: Antitumor activity against mouse L1210 cells allografted in mouse assessed as mouse survival after 30 days at 16 mg/kg, ip single dose relative to control; assay type: functional, organism-based; set-up: dose 16 mg/kg; summary of the method: as §4
L1210 [30] = assay: Antitumor activity against mouse L1210 cells allografted in mouse assessed as mouse survival after 30 days at 1 mg/kg, ip single dose relative to control; assay type: functional, organism-based; set-up: dose 1 mg/kg; summary of the method: as §4
L1210 [31] = assay: Antitumor activity against mouse L1210 cells allografted in mouse assessed as mouse survival after 30 days at 4 mg/kg, ip qd for 8 days relative to control; assay type: functional, organism-based; set-up: dose 4 mg/kg; summary of the method: as §1

## O=NN(CCCl)C(=O)N[C@H]1[C@H](O)[C@H](O)[C@H](O)[C@@H]1O
L1210 [1]
  Survival: inactive
L1210 [2]
  Survival: inactive
L1210 [3]
  Survival: inactive
L1210 [4]
  Survival: inactive
L1210 [5]
  T/C: 186%
L1210 [6]
  T/C: >471%
L1210 [7]
  T/C: >471%
L1210 [8]
  T/C: 250%
L1210 [9]
  T/C: 143%
L1210 [10]
  T/C: 114%
L1210 [11]
  T/C: 114%
L1210 [12]
  T/C: 107%
L1210 [13]
  Survival: inactive
L1210 [14]
  Survival: Active

## O=NN(CCCl)C(=O)N[C@H]1[C@H](O)[C@H](O)[C@@H](O)[C@@H]1O
L1210 [1]
  Survival: inactive
L1210 [2]
  Survival: inactive
L1210 [3]
  Survival: inactive
L1210 [4]
  Survival: inactive
L1210 [5]
  T/C: 171%
L1210 [6]
  T/C: >471%
L1210 [7]
  T/C: 243%
L1210 [8]
  T/C: 207%
L1210 [9]
  T/C: 221%
L1210 [10]
  T/C: 157%
L1210 [11]
  T/C: 114%
L1210 [12]
  T/C: 144%
L1210 [13]
  Survival: inactive
L1210 [15]
  Survival: inactive

## O=NN(CCCl)C(=O)N[C@H]1[C@@H](O)[C@@H](O)[C@H](NC(=O)N(CCCl)N=O)[C@@H](O)[C@@H]1O
L1210 [16]
  T/C: 136%
L1210 [17]
  T/C: >471%
L1210 [18]
  T/C: 214%
L1210 [19]
  T/C: 171%
L1210 [20]
  T/C: 150%
L1210 [21]
  Survival: inactive
L1210 [22]
  Survival: inactive
L1210 [23]
  Survival: inactive
L1210 [24]
  Survival: inactive

## O=NN(CCCl)C(=O)N[C@@H]1[C@H](O)[C@H](NC(=O)N(CCCl)N=O)[C@@H](O)[C@H](O)[C@H]1O
L1210 [25]
  T/C: 86%
L1210 [26]
  T/C: 250%
L1210 [16]
  T/C: 214%
L1210 [17]
  T/C: 179%
L1210 [18]
  T/C: 171%
L1210 [19]
  T/C: 114%
L1210 [20]
  T/C: 121%
L1210 [27]
  T/C: 100%
L1210 [28]
  Survival: inactive
L1210 [21]
  Survival: inactive
L1210 [29]
  Survival: inactive
L1210 [22]
  Survival: inactive
L1210 [23]
  Survival: inactive
L1210 [24]
  Survival: inactive
L1210 [30]
  Survival: inactive

## O=NN(CCCl)C(=O)NCCCl [CARMUSTINE]
L1210 [1]
  Survival: inactive
L1210 [2]
  Survival: inactive
L1210 [3]
  Survival: inactive
L1210 [4]
  Survival: inactive
L1210 [16]
  T/C: >471%
L1210 [17]
  T/C: 271%
L1210 [18]
  T/C: 193%
L1210 [19]
  T/C: 143%
L1210 [20]
  T/C: 114%
L1210 [22]
  Survival: inactive
L1210 [23]
  Survival: inactive
L1210 [24]
  Survival: inactive
L1210 [5]
  T/C: 193%
L1210 [6]
  T/C: >471%
L1210 [7]
  T/C: 293%
L1210 [8]
  T/C: 193%
L1210 [9]
  T/C: 114%
L1210 [10]
  T/C: 100%
L1210 [11]
  T/C: 100%
L1210 [12]
  T/C: 100%
L1210 [14]
  Survival: Active
L1210 [15]
  Survival: inactive
L1210 [31]
  Survival: inactive

## O=NN(CCCl)C(=O)N[C@H]1[C@@H](O)[C@@H](O)[C@H](NC(=O)N(CCCl)N=O)[C@H](O)[C@@H]1O
L1210 [25]
  T/C: 293%
L1210 [26]
  T/C: 286%
L1210 [16]
  T/C: >471%
L1210 [17]
  T/C: >243%
L1210 [18]
  T/C: 171%
L1210 [19]
  T/C: 136%
L1210 [20]
  T/C: 129%
L1210 [27]
  T/C: 114%
L1210 [28]
  Survival: inactive
L1210 [29]
  Survival: inactive
L1210 [22]
  Survival: inactive
L1210 [23]
  Survival: inactive
L1210 [24]
  Survival: inactive
L1210 [30]
  Survival: inactive

## O=NN(CCCl)C(=O)N[C@H]1[C@H](O)[C@@H](O)[C@@H](O)[C@@H]1O
L1210 [1]
  Survival: inactive
L1210 [2]
  Survival: inactive
L1210 [3]
  Survival: inactive
L1210 [4]
  Survival: inactive
L1210 [5]
  T/C: 143%
L1210 [6]
  T/C: 171%
L1210 [7]
  T/C: 336%
L1210 [8]
  T/C: 229%
L1210 [9]
  T/C: 171%
L1210 [10]
  T/C: 114%
L1210 [11]
  T/C: 107%
L1210 [12]
  T/C: 100%
L1210 [13]
  Survival: inactive
L1210 [14]
  Survival: inactive
L1210 [31]
  Survival: inactive
